Data: ChEMBL document CHEMBL4028918, “7-Phenoxy-Substituted 3,4-Dihydro-2H-1,2,4-benzothiadiazine 1,1-Dioxides as Positive Allosteric Modulators of α-Amino-3-hydroxy-5-methyl-4-isoxazolepropionic Acid (AMPA) Receptors with Nanomolar Potency” (J Med Chem, 2018)
Activity calls are given as the source filed them. The rule behind the calls is not given here.

Assays:
[1] = biological target: Glutamate receptor 2 (Homo sapiens, UniProt P42262); assay: Positive allosteric modulation of GluA2 (Q) flop isoform (unknown origin) expressed in HEK293 cells assessed as potentiation of glutamate-evoked calcium flux by fluo-4/AM dye-based fluorescence assay; assay type: cell-based
Chain of Glutamate receptor 2 (P42262 whole entry, the tested form may be a part, canonical isoform): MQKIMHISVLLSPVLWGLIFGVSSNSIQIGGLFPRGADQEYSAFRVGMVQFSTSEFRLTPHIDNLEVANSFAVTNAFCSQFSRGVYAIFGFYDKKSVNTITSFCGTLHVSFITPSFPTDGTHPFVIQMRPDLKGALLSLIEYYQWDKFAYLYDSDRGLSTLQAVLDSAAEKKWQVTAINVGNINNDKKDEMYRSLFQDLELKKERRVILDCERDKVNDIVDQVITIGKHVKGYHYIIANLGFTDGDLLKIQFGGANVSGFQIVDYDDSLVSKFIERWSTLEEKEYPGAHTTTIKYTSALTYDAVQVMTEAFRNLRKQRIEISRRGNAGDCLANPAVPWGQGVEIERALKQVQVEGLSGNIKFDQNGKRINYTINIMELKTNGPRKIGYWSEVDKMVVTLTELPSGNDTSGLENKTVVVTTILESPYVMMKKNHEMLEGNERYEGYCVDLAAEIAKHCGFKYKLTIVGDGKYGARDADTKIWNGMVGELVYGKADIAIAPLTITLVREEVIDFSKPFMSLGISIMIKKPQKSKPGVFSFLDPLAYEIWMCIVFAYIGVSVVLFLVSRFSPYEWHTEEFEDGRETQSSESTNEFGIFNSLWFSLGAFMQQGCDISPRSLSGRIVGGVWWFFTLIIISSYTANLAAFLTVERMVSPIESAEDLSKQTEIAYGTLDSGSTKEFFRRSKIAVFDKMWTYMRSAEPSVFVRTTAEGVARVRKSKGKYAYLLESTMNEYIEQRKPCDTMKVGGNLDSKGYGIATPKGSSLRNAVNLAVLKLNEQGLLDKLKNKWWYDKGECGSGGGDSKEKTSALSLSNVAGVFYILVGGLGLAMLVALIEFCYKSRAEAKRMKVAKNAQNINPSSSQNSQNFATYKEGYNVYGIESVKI

[2] = species: Rattus norvegicus; assay: Induction of dimerization of rat N-terminal His-tagged GluA2-LBD-N775S mutant expressed in Escherichia coli Origami B (DE3) assessed as intrinsic binding constant by small-angle X-ray scattering method
In short: (§1)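 1 μL modulator in DMSO was added to 29 μL protein. Samples were held at 4 °C and read on the CHESS G1 beamline, three replicates averaged, with buffer subtraction.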

[3] = species: Rattus norvegicus; assay: Induction of dimerization of rat N-terminal His-tagged GluA2-LBD-N775S mutant expressed in Escherichia coli Origami B (DE3) assessed as dimerization constant by small-angle X-ray scattering method; in short: as §1
[4] = species: Rattus norvegicus; assay: Induction of dimerization of rat N-terminal His-tagged/15N-labeled GluA2-LBD-N775S mutant expressed in Escherichia coli Origami B (DE3) at 90 uM by NMR spectroscopy

SMILES	EC50 ([1]; read-out: EC50) [µM]	other results
CC1N(C)c2ccc(Cl)cc2S(=O)(=O)N1C (stereo not drawn)	18.7	
Cc1ccc(Oc2ccc3c(c2)S(=O)(=O)NCN3C)cc1	0.95	
Cc1ccccc1Oc1ccc2c(c1)S(=O)(=O)NCN2C		EC50 ([1]; read-out: pEC50 (converted)): > 10 µM
O=S1(=O)NCN(C2CC2)c2ccc(F)cc21	0.81	K [2]: 9 ×10⁻⁷ M
CN1CNS(=O)(=O)c2cc(Oc3ccccc3)ccc21	7.62	
COc1ccc(Oc2ccc3c(c2)S(=O)(=O)NCN3C2CC2)cc1	1.82	
Cc1ccc(Oc2ccc3c(c2)S(=O)(=O)NCN3C2CC2)cc1	3.19	
Cc1ccccc1Oc1ccc2c(c1)S(=O)(=O)NCN2C1CC1	15.6	
COc1ccccc1Oc1ccc2c(c1)S(=O)(=O)NCN2C	> 10	
O=S1(=O)NCN(CCF)c2ccc(Cl)cc21	20.4	K [2]: 2 ×10⁻⁶ M
COc1ccc(Oc2ccc3c(c2)S(=O)(=O)NCN3C)cc1	5.9	
COc1ccccc1Oc1ccc2c(c1)S(=O)(=O)NCN2C1CC1	15.6	

Now from value to compound, other results behind:

EC50 ([1]; read-out: EC50) [µM]	SMILES	other results
0.05	Cc1cccc(Oc2ccc3c(c2)S(=O)(=O)NCN3C2CC2)c1	
0.37	COc1cccc(Oc2ccc3c(c2)S(=O)(=O)NCN3C)c1	
0.39	Cc1cccc(Oc2ccc3c(c2)S(=O)(=O)NCN3C)c1	
0.002	COc1cccc(Oc2ccc3c(c2)S(=O)(=O)NCN3C2CC2)c1	K [2]: 5 ×10⁻¹¹ M; K [3]: 32 mM; Activity [4]: Active
0.71	O=S1(=O)NCN(C2CC2)c2ccc(Oc3ccccc3)cc21	
0.45	N#Cc1cccc(Oc2ccc3c(c2)S(=O)(=O)NCN3C2CC2)c1	
